# Results taken from ChEMBL document CHEMBL4190330, “Discovery of Potent and Selective A2A Antagonists with Efficacy in Animal Models of Parkinson's Disease and Depression” (ACS Med Chem Lett, 2017).
# Assays:
# [1] = target: T1, Adenosine receptor A1 (Homo sapiens) (UniProt P30542); assay: Displacement of [3H]-DPCPX from human A1 receptor expressed in HEK293 cell membranes at 1 uM after 90 mins radioligand binding assay relative to control
# T1 sequence (whole entry): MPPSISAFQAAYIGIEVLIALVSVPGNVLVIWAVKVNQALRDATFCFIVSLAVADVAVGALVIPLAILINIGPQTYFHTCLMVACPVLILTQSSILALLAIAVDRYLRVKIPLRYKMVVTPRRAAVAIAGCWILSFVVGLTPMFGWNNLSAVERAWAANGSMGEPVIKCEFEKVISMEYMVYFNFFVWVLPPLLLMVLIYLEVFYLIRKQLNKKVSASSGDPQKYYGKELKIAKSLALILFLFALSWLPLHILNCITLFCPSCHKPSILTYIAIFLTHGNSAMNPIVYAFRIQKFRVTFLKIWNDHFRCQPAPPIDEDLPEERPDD
# [2] = Metabolic stability in human liver microsomes; assay type: ADME, microsome
# Adenosine receptor A2a [3] = target: Adenosine receptor A2a (Rattus norvegicus, UniProt P30543); assay: Antagonist activity at rat A2A receptor assessed as reduction in CGS-21680-induced cAMP level pretreated for 15 mins followed by CGS-21680 addition measured after 30 mins by HTRF assay; assay type: functional
# In short: (§1)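 HTRF-based cAMP functional assay; each compound tested at 12 concentrations, every point in triplicate; Ki given as mean of two independent experiments (n=2).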
# Adenosine receptor A2a [4] = target: T2, Adenosine receptor A2a (Homo sapiens, UniProt P29274); assay: Antagonist activity at human A2A receptor expressed in HEK293 cell membranes assessed as reduction in CGS-21680-induced cAMP level pretreated for 15 mins followed by CGS-21680 addition measured after 30 mins by HTRF assay; assay type: functional, cell-based; in short: as §1
# [5] = Metabolic stability in rat liver microsomes; assay type: ADME, microsome
# Adenosine receptor A2a [6] = target: T2, Adenosine receptor A2a; assay: Displacement of [3H]ZM241385 from human A2A receptor expressed in HEK293 cell membranes after 90 mins radioligand binding assay
# In short: (§2)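 Membranes from HEK-293 cells overexpressing the relevant human adenosine receptor subtype; all points in triplicate; Ki derived from 8-concentration IC50 curves.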
# [7] = Solubility of the compound at pH 7.4; assay type: physicochemical; details: buffer
# Adenosine receptor A1 = target: T3, Adenosine receptor A1 (Homo sapiens, UniProt P30542); assay: Displacement of [3H]-DPCPX from human A1 receptor expressed in HEK293 cell membranes after 90 mins radioligand binding assay; in short: as §2
# T3 sequence (P30542 whole entry): T1 sequence (whole entry)
# Homo sapiens [8] = organism: Homo sapiens; assay: Selectivity ratio of Ki for displacement of [3H]-DPCPX from human A1 receptor expressed in HEK293 cell membranes to Ki for displacement of [3H]ZM241385 from human A2A receptor expressed in HEK293 cell membranes
# In short: (§3)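 Radioligand binding used membranes from HEK-293 cells overexpressing each human adenosine receptor isoform. Points were run in triplicate, and 8-concentration IC50 curves were plotted to give Ki. The selectivity value is the Ki at the off-target isoform divided by the Ki at hA2A.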
# Homo sapiens [9] = organism: Homo sapiens; assay: Selectivity ratio of Ki for displacement of [3H]-MRS-1754 from human A2B receptor expressed in HEK293 cell membranes to Ki for displacement of [3H]ZM241385 from human A2A receptor expressed in HEK293 cell membranes; in short: as §3
# Homo sapiens [10] = organism: Homo sapiens; assay: Selectivity ratio of Ki for displacement of [3H]-HEMADO from human A3 receptor expressed in HEK293 cell membranes to Ki for displacement of [3H]ZM241385 from human A2A receptor expressed in HEK293 cell membranes; in short: as §3
# Sequence of Adenosine receptor A2a (Rattus norvegicus, UniProt P30543) (P30543 whole entry): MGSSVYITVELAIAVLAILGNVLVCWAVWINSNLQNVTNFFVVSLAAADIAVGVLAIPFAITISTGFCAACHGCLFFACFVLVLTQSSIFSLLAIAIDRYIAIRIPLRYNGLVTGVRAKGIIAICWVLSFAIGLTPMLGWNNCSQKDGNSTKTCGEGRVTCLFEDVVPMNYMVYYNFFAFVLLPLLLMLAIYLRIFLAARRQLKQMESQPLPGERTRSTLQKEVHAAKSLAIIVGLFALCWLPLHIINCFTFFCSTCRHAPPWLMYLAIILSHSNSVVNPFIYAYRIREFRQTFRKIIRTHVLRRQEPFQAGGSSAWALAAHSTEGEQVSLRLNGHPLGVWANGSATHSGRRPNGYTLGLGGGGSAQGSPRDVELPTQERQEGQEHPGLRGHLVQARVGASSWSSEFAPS
# T2 sequence (P29274 whole entry): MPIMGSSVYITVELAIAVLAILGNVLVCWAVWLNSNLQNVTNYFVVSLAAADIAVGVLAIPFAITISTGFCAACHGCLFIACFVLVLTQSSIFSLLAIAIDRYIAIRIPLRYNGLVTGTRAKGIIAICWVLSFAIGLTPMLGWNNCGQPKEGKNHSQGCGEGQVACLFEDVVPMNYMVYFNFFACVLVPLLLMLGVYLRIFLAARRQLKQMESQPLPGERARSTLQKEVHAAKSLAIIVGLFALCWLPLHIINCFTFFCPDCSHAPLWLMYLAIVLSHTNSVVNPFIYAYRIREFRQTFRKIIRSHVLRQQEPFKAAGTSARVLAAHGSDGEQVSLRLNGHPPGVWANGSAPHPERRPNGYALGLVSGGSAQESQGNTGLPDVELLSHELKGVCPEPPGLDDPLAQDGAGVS
SMILES,inhibition [1],Stability [2],Ki (Adenosine receptor A2a [3]),Ki (Adenosine receptor A2a [4]),Stability [5],Ki (Adenosine receptor A2a [6]),solubility [7],Ki (Adenosine receptor A1),Ratio Ki (Homo sapiens [8]),Ratio Ki (Homo sapiens [9]),Ratio Ki (Homo sapiens [10])
COCC(C)Oc1ccc(N2CCN(CCn3c(=O)n(C)c4c3nc(N)n3nc(-c5ccco5)nc43)CC2)cc1 (stereo not given),56%,Stable,0.42 nM,1.5 nM,Stable,0.4 nM,,,,,
Cc1ccc(N2CCN(CCn3c(=O)n(C)c4c3nc(N)n3nc(-c5ccco5)nc43)CC2)cc1,45%,Stable,0.74 nM,1.1 nM,Stable,1.4 nM,,,,,
Cn1c(=O)n(CCN2CCN(c3ccc(C(F)(F)F)cc3)CC2)c2nc(N)n3nc(-c4ccco4)nc3c21,57%,Stable,,,Stable,3.1 nM,,,,,
COCCOc1ccc(N2CCN(CCn3c(=O)n(C)c4c3nc(N)n3nc(-c5ccco5)nc43)CC2)cc1,,Stable,0.28 nM,0.42 nM,Stable,2 nM,< 6 µM,1700 nM,850,> 3000,> 2000
Cn1c(=O)n(CCN2CCN(c3ccc(OC4CCOC4)cc3)CC2)c2nc(N)n3nc(-c4ccco4)nc3c21 (stereo not given),49%,Stable,,0.22 nM,Stable,0.2 nM,,,,,
Cn1c(=O)n(CCN2CCN(c3ccc(OC(F)F)cc3)CC2)c2nc(N)n3nc(-c4ccco4)nc3c21,34%,Stable,1.07 nM,0.27 nM,Stable,1.9 nM,,,,,
Cn1c(=O)n(CCN2CCN(c3ccc(F)cc3F)CC2)c2nc(N)n3nc(-c4ccco4)nc3c21,32%,Stable,,0.07 nM,Stable,1 nM,,,,,
Cn1c(=O)n(CCN2CCN(c3ccc(C#N)cc3)CC2)c2nc(N)n3nc(-c4ccco4)nc3c21,,Stable,1.15 nM,0.3 nM,Stable,0.6 nM,< 2 µM,5000 nM,> 8000,> 8000,> 8000
Cn1c(=O)n(CCN2CCN(c3ccc(OC4CC4)cc3)CC2)c2nc(N)n3nc(-c4ccco4)nc3c21,50%,Stable,,0.25 nM,Stable,0.3 nM,,,,,
Cn1c(=O)n(CCN2CCN(c3ccc(C#N)c(F)c3)CC2)c2nc(N)n3nc(-c4ccco4)nc3c21,50%,Stable,,0.4 nM,Stable,0.5 nM,,,,,
COCCOc1ccc(N2CCN(CCn3c(=O)n(C)c4c3nc(N)n3nc(-c5nccs5)nc43)CC2)cc1,19%,Stable,11.1 nM,1.2 nM,Stable,6.4 nM,,,,,
COCCOc1ccc(N2CCN(CCn3c(=O)n(C)c4c3nc(N)n3nc(-c5ccco5)nc43)CC2)cc1F,68%,Stable,,,Stable,0.7 nM,,,,,
Cn1c(=O)n(CCN2CCN(c3ccc(OCCOC4CC4)cc3)CC2)c2nc(N)n3nc(-c4ccco4)nc3c21,66%,Stable,,,Stable,2 nM,,,,,
Cn1c(=O)n(CCN2CCN(c3nc(C(F)(F)F)cs3)CC2)c2nc(N)n3nc(-c4ccco4)nc3c21,58%,Stable,,0.9 nM,Stable,1.2 nM,,,,,
COc1ccc(N2CCN(CCn3c(=O)n(C)c4c3nc(N)n3nc(-c5ccco5)nc43)CC2)cc1,58%,Stable,0.58 nM,0.21 nM,Stable,1 nM,,,,,
COCCOc1cc(F)c(N2CCN(CCn3c(=O)n(C)c4c3nc(N)n3nc(-c5ccco5)nc43)CC2)cc1F,58%,Stable,,1.2 nM,Stable,0.9 nM,,,,,
COCCOc1cccc(N2CCN(CCn3c(=O)n(C)c4c3nc(N)n3nc(-c5ccco5)nc43)CC2)c1,63%,Stable,3.9 nM,0.5 nM,Stable,0.5 nM,,,,,
COCC(C)(C)Oc1ccc(N2CCN(CCn3c(=O)n(C)c4c3nc(N)n3nc(-c5ccco5)nc43)CC2)cc1,36%,Stable,0.72 nM,2.1 nM,Stable,0.5 nM,,,,,
COCCOc1c(F)cc(N2CCN(CCn3c(=O)n(C)c4c3nc(N)n3nc(-c5ccco5)nc43)CC2)cc1F,65%,Stable,,,Stable,0.6 nM,,,,,
COc1ccc(N2CCN(CCn3c(=O)n(C)c4c3nc(N)n3nc(-c5ccco5)nc43)CC2)cn1,61%,Stable,,,Stable,4.5 nM,,,,,
Cn1c(=O)n(CCN2CCN(c3ccc(OC4CCOCC4)cc3)CC2)c2nc(N)n3nc(-c4ccco4)nc3c21,56%,Stable,,0.26 nM,Stable,0.3 nM,,,,,
COc1ccc(N2CCN(CCn3c(=O)n(C)c4c3nc(N)n3nc(-c5ccco5)nc43)CC2)c(F)c1,45%,Stable,0.06 nM,0.06 nM,Stable,0.4 nM,,,,,
Cc1ccc(N2CCN(CCn3c(=O)n(C)c4c3nc(N)n3nc(-c5ccco5)nc43)CC2)nc1,61%,Stable,0.65 nM,0.4 nM,Stable,1.7 nM,,,,,
Cc1nc2cc(N3CCN(CCn4c(=O)n(C)c5c4nc(N)n4nc(-c6ccco6)nc54)CC3)c(F)cc2o1,48%,Stable,0.05 nM,0.15 nM,Stable,0.4 nM,,,,,
